The data set in a line: Toxicity liver stage against HepG2, at 10uM. It is filed as cell-based. Set-up: test concentration 10 uM, cell line HepG2-A16-CD81EGFP. As to conditions: human, HepG2-A16-CD81EGFP cells; read-out: INHIBITION
A digest of the protocol: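 Uninfected HepG2-A16-CD81EGFP cells, 3 × 10^3 per well, 1536-well, plated on prespotted compound at 10 μM final, parasite-free screening media added to match infected plates; puromycin 10 μM positive, DMSO 0.5% negative; run in parallel with 48 h PbLuc assay at 37 °C, 5% CO2; viability by CellTiter-Glo luminescence, normalized to controls.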

Among the data in ChEMBL document CHEMBL4513216, “Probing the Open Global Health Chemical Diversity Library for Multistage-Active Starting Points for Next-Generation Antimalarials” (ACS Infect Dis, 2020) are cytotoxicity values, retold here.

SMILES strings stand for the structures.

In the case of `C=c1ncsc1=C1NN=C(C2CCCN2C(=O)CCn2cccn2)O1` (stereo not given), the cytotoxicity at 10 µM was found to be 2.29%.

For the compound `CCn1nc(C)c2nc(C(C)C)nc(N3CCCCC3)c21`, the cytotoxicity at 10 µM was -7.67%. The result for `Cc1cccc(S(=O)(=O)N2C[C@@H]3C[C@H](C(=O)NC4CCC4)[C@H](C2)O3)c1` reads -1.74%. For the compound `Cc1nccn1C1CCCN(C(=O)CCc2nc(C(C)C)no2)C1` (stereo not given), the cytotoxicity at 10 µM is -6.27%. For the compound `OCC1(CC2CC2)CCCN(Cc2ccc(C(F)(F)F)nc2)C1` (stereo not given), the cytotoxicity at 10 µM was -5.96%.

Consider `Cn1cc(CC2CC(=O)N(Cc3ccc(OC(F)F)cc3)C2=O)cn1` (stereo not given), for which the cytotoxicity at 10 µM was 6.6%.

Take `O=C([C@@H]1CC[C@@H]2[C@@H](CCN2c2ncccn2)O1)N1CCCO1`: the cytotoxicity at 10 µM amounted to 8.79%.

As to `CN(Cc1ccncc1)C1COC2(CCN(Cc3ccco3)CC2)C1` (stereo not given), the cytotoxicity at 10 µM was -77.9%.

With `NC(=O)CN1CCCC(C(=O)N2CCC(O)(c3ccccc3)CC2)C1` (stereo not given), the cytotoxicity at 10 µM is -7.55%. The result for `Cc1n[nH]c(C)c1C1COCCN1C(=O)c1cc(F)ccc1F` (stereo not given) reads -9.24%. The same measure for `CN(C)S(=O)(=O)NCCn1nc(-c2ccccc2)n(C)c1=O`: -2.17%; for `Cc1c(C(=O)N(C)CC(F)(F)F)nnn1-c1ccc(F)cc1`: 7.92%; for `CC(O)CCN(C)c1nc2ccccc2c(=O)[nH]1` (stereo not given): 12.6%. The result for `COC(=O)CN1CCSC(c2ccccc2)C1` (stereo not given) reads 17.8%; that for `O=C(N1CCCC1)N1C[C@@H]2CC[C@H]1CN(Cc1ccncc1)C2`, 4.63%; that for `CNC(=O)COC(=O)c1ccn(-c2ccc(Cl)c(Cl)c2)n1`, 20.9%. Regarding `O=C(c1ccc2nccn2c1)N1CCC(CCn2cccn2)CC1`, the cytotoxicity at 10 µM is -1.63%.

On to `Cn1c(CN2CCN(CC3CC3)CC2)nnc1C1CCC1`, for which the cytotoxicity at 10 µM was -26.7%. The same measure for `CCO[C@H]1C[C@@H](O)C12CCN(C(=O)CC(F)(F)F)CC2`: -6.36%; for `Cn1ccnc1CN1CCC2(CC1)CN(Cc1cccnc1)C(=O)CO2`: 4%; for `CCOCCNC(=O)c1cccc(Cn2nc(C)cc2C)c1`: -7.69%. Regarding `Cn1cc(C2CCCN2Cc2csc(Cc3ccccc3)n2)cn1` (stereo not given), the cytotoxicity at 10 µM is -1.19%. The result for `COCc1nc(N(C)C)ncc1C(=O)NC(C)c1ccccc1` (stereo not given) reads 6.03%; that for `CN(Cc1ccco1)c1ccc(-c2nccn2C)nn1`, -0.447%; that for `Cn1nc(CNC(=O)c2ccc(Cl)cc2)c2c1CCOC2`, 5.86%. The result for `COC(=O)N1CCCC(NC(=O)NCc2nc(C)cs2)C1` (stereo not given) reads 7.25%. For the compound `CN(C)C(=O)N1Cc2ccccc2C2(CCNCC2)C1`, the cytotoxicity at 10 µM is 1.26%. In the case of `COc1ccc(NC2(C(=O)N3CCn4cncc4C3)CCCC2)cc1`, the cytotoxicity at 10 µM came to 7.42%.

Turning to `COCCNC(=O)c1ccc(NCc2c(C)noc2C)cc1Cl`, the cytotoxicity at 10 µM is 0.678%. The same measure for `COc1cccc(S(=O)(=O)N2CCCCC2CCN2CCCC2=O)c1` (stereo not given): 7.12%; for `CCN(CCn1cccn1)C(=O)CN1C(=O)OC[C@@H]1C(C)C`: 1.97%; for `CCc1cc(N2CCC(NC3CCOCC3)CC2)nc(N(C)C)n1`: -14.5%. Consider `Cc1ccc(C(C(=O)N2CCC(Cc3noc(C)n3)CC2)N(C)C)cc1` (stereo not given), for which the cytotoxicity at 10 µM was -5.37%.

For `O=C1CC(N(C(=O)c2ccccc2Br)C2CC2)C(=O)N1` (stereo not given), the cytotoxicity at 10 µM came out at 10.3%. As to `Cc1ncc2c(c1C(=O)O)CCN(c1ncc(F)cn1)C2`, the cytotoxicity at 10 µM was -2.19%.

As to `O=C(NCc1ccc2c(c1)OCCO2)N1CCC(CO)CC1`, the cytotoxicity at 10 µM is -4.62%. The result for `COCCN(C(=O)c1cc(-c2ccc(C)s2)[nH]n1)C1CC1` reads 11.6%. As to `Cc1n[nH]c(C2CN(C(=O)CCOCC(F)(F)F)CCO2)n1` (stereo not given), the cytotoxicity at 10 µM is -12.9%. The same measure for `CN(C)c1ccc(C(=O)N2C[C@@H](CN3CCCCC3)[C@@H](CO)C2)cc1`: -1.72%; for `O=C1COC2(CCN(Cc3ccco3)CC2)CN1`: -1.49%; for `O=C(CN1CC(c2ccccc2)CC1=O)NCc1cc2n(n1)CCNC2` (stereo not given): 1.05%. The result for `c1ccc(CCN2CCN(C3CCOC4(CCOCC4)C3)CC2)nc1` (stereo not given) reads 2.1%; that for `O=c1oc(-c2cccs2)nn1CC(O)c1ccccc1` (stereo not given), 21.3%. The result for `CCn1cc(S(=O)(=O)N2CCN(S(=O)(=O)c3ccc(Br)s3)CC2)c(C)n1` reads 4.64%. For the compound `CC(=O)N1CC(c2ccnc(Nc3nccs3)n2)C1`, the cytotoxicity at 10 µM turned out to be 3.23%. The result for `CCN1CCC2(CC1)CC(NC(=O)N(C)C)c1cc(C)ccc12` (stereo not given) reads -13.1%; that for `CCn1ccnc1CN1CCCN(C(=O)c2sccc2C#N)CC1`, -8.08%; that for `COC(=O)CNC(=O)c1cc(-c2ccccc2)nc2ncnn12`, -5.07%.

In the case of `CN(C)c1nccc(C2CCCN(C(=O)CO)C2)n1` (stereo not given), the cytotoxicity at 10 µM is -29.1%. The result for `CCc1cccc(N2CCC(NC(=O)c3ccoc3C)CC2)c1` reads -10.8%; that for `Cc1n[nH]cc1CNCC1(c2ccccc2Cl)CCOCC1`, 8.16%; that for `O=C(CCc1nnc(-c2ccsc2)o1)NCC1CCN(C2CC2)C1` (stereo not given), -1.73%.

Take `COc1ccccc1CN1C(=O)O[C@@H]2CN(c3ccccn3)C[C@@H]21`: the cytotoxicity at 10 µM turned out to be 5.97%. The result for `CN(C)C(=O)CN1C[C@H]2CCN(C(=O)C3CCCO3)CC[C@H]2S1(=O)=O` (stereo not given in full) reads 20.6%; that for `O=C(c1ccco1)N1CCC[C@]2(C[C@H](Oc3ncccc3F)CO2)C1`, 2.49%; that for `Cc1ccc(-c2noc([C@H](N)CC(C)C)n2)nn1`, 1.27%. The result for `O=C1CC(c2ccc3c(c2)OCO3)c2cn[nH]c2N1` (stereo not given) reads 13.3%; that for `Cc1nc(CN2C(=O)CC[C@@H]3[C@H]2CCN3C(=O)NC2CC2)cs1`, 9.37%; that for `Cc1cccc(CCC(=O)NCC2CCCN2c2cccnn2)c1` (stereo not given), -3.96%. The result for `CC(NC(=O)CCCn1cnc2ccccc2c1=O)c1ncn[nH]1` (stereo not given) reads -4.31%. Consider `Cn1c(CCNC(=O)Nc2cn[nH]c2)nc2ccc(F)cc21`, for which the cytotoxicity at 10 µM was -6.97%. The result for `CCc1oc(C(=O)N[C@@H]2c3ccccc3C[C@@H]2O)cc1CN1CCCC1` reads -5.65%; that for `CCc1nc(C2CCCN2C(=O)c2cnc3n[nH]c(C)c3c2)no1` (stereo not given), 7.76%.

Take `COc1ccc(CN2CC3(CCNCC3)CCC2=O)c(F)c1F`: the cytotoxicity at 10 µM worked out at 10.9%. For the compound `O=C(NC1CC1)[C@@H]1C[C@@H]2CCN(Cc3ccoc3)C[C@@H]2O1`, the cytotoxicity at 10 µM was -103%.

For the compound `Cc1nc(C2CCCN(C(=O)c3ccc(N4CCCC4)nn3)C2)no1` (stereo not given), the cytotoxicity at 10 µM is -13.6%.

Consider `CC(C)c1nc2c(n1C)CCN(Cc1nc(-c3ccco3)no1)C2`, for which the cytotoxicity at 10 µM was -0.403%. As for `O=C(Cc1cccc(F)c1)NCCNCc1cccc(O)c1`, the cytotoxicity at 10 µM is -9.5%. The same measure for `CCOC(=O)c1ccc(NC(=O)Cn2cc(I)cn2)cc1`: 2.96%; for `COCc1noc(-c2nn(-c3ccccc3F)c3c2CCC3)n1`: -2.68%; for `N#Cc1c(SCCN2CCCCCC2)sc2c(O)cc(O)nc12`: -10.5%.

With `CNC(=O)CCN1CCN(C(C)c2ccc(Cl)cc2)CC1` (stereo not given), the cytotoxicity at 10 µM was -0.82%. The same measure for `CC1CCCN(C(=O)C2CCN(c3snc4ccccc34)CC2)C1` (stereo not given): 10.1%. The result for `N#Cc1cccnc1NCCC1CCN(CC(F)(F)F)CC1` reads 11%; that for `O=C(CCSc1ccccc1)NCC1CCN(Cc2ccsc2)CC1`, -6.93%.

For the compound `COC(=O)[C@H]1C[C@@H](O)CCN1S(=O)(=O)c1ccc(F)cc1F`, the cytotoxicity at 10 µM was -3.01%. As for `COc1ccc2oc(-c3cn(C)nc3C)c(O)c(=O)c2c1`, the cytotoxicity at 10 µM was found to be 9.96%. Turning to `CC(C)CN1C(=O)CC[C@H]2CN(C(=O)c3ncc[nH]3)CC[C@H]21`, the cytotoxicity at 10 µM is 5.09%. As to `CC(=O)N1CCCC2(CCN(C(=O)c3nn(C)c4ccccc34)CC2)C1`, the cytotoxicity at 10 µM is 2.26%.

Consider `CC(C)c1nc2c(n1C)CCN(Cc1cccc(OCC(N)=O)c1)C2`, for which the cytotoxicity at 10 µM was -7.24%. The same measure for `O=C1CC[C@H](C(=O)Nc2cnn(-c3ccccc3Br)c2)N1`: -2.84%.

For `c1cncc(CN2CC[C@H]3O[C@@H](COCC4CCOCC4)CC[C@H]32)c1`, the cytotoxicity at 10 µM was -73.5%. The same measure for `CCCNC(=O)CCNC(=O)N1CCc2c(F)ccc(F)c2C1`: -9.91%; for `CCc1noc(C)c1C(=O)N1CCCC(n2nc(C)nc2C)C1` (stereo not given): -7.01%. Take `CCN1CCN(C(=O)c2cn(Cc3ccccc3)c3ncccc23)CC1`: the cytotoxicity at 10 µM is -1.6%.

As for `Cc1nn(C)c(C)c1C1CCCN1Cc1nc(C)c2ccccc2n1` (stereo not given), the cytotoxicity at 10 µM is -3.9%.

As for `NC(=O)c1ccc(C(=O)N2CCCCC2C2OCCO2)cc1` (stereo not given), the cytotoxicity at 10 µM was -0.966%. The result for `CSCC(=O)N1CCCN(Cc2cscn2)CC1` reads -5.28%; that for `CC(=O)NCC(=O)N1CCc2c(CN(C)C)nn(C(C)C)c2C1`, -4.94%; that for `CCc1noc(C)c1C(=O)N1CCCCC1Cn1cc(C)cn1` (stereo not given), 10.8%. The result for `COc1ccc(N2CCN(C(=O)[C@@H]3C[C@@H](O)CN3)CC2(C)C)cc1` reads 4.95%; that for `CCC(COC)NC(=O)N1CCC(n2ccc(C(F)(F)F)n2)CC1` (stereo not given), -12%. The result for `Cc1cncnc1C1CCN(C(=O)C2(C)CCCCN2C)CC1` (stereo not given) reads 1.06%; that for `CC(=O)c1c(O)n(C)c2ccccc12`, 1.64%.

`O=S(=O)(CCOc1ccc(F)cc1)Nc1cnn(CC(F)F)c1`: the cytotoxicity at 10 µM is -4.87%.
